Measured values: ChEMBL document CHEMBL4000151, “Potent Small Agonists of Protease Activated Receptor 2” (ACS Med Chem Lett, 2016)
pEC50: −log10 of the molar value. Calls of active or inactive are those of the source. The calls are words filed in the database; no cut-off is given here. Non-standard residues stand in square brackets, D forms with d. Residues, ends and D or L forms follow the SMILES beside them. ξ: configuration not given here. *: point of attachment. Isoxazole(5-carbonyl) = O=C(c1ccno1)*; ξCha = NC(CC1CCCCC1)C(=O)O; ξChg = NC(C(=O)O)C1CCCCC1; Orn = NCCC[C@H](N)C(=O)O; 2Furoyl = O=C(c1ccco1)*

Experiments:
CHO = test: Induction of intracellular calcium release in PAR2 deficient CHO cells at 100 uM measured for 300 secs by Fluo-3 AM dye-based fluorescence assay; assay type: functional, cell-based; details: Cricetulus griseus
In short: (§1)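 CHO cells stably expressing human PAR2 (wild-type or point mutant), or untransfected CHO cells, plated ~5 × 10^4/well overnight at 37 °C. Loaded 1 h at 37 °C with 4 μM Fluo-3 AM in HBSS with 1% FBS, then washed into HBSS with 2.5 mM probenecid and 20 mM HEPES, pH 7.4. Compound added over a concentration range. Ca2+ read 300 s (ex 495/em 520 nm); duplicates; normalized to calcimycin; EC50 from nonlinear regression.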

Plasma = test: Metabolic stability in rat plasma at 1 uM at pH 7.4 after 4 hrs by UPLC-MS analysis; assay type: ADME, cell-free; details: pH 7.4, 4 h
In short: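 Compound from DMSO stock added to a 1:1 mixture of PBS and rat plasma at 37 °C, 1 μM initial. Aliquots taken at 0 to 240 min and quenched in MeCN, then centrifuged. Supernatant analysed by UPLC-MS as % of t = 0 peak area; n = 3.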

[1] = target: T1, Proteinase-activated receptor 2 (Homo sapiens, UniProt P55085); test: Agonist activity at human PAR2 expressed in CHO cells assessed as induction of intracellular calcium release measured for 300 secs by Fluo-3 AM dye-based fluorescence assay; assay type: functional, cell-based
T1 sequence (P55085 whole entry): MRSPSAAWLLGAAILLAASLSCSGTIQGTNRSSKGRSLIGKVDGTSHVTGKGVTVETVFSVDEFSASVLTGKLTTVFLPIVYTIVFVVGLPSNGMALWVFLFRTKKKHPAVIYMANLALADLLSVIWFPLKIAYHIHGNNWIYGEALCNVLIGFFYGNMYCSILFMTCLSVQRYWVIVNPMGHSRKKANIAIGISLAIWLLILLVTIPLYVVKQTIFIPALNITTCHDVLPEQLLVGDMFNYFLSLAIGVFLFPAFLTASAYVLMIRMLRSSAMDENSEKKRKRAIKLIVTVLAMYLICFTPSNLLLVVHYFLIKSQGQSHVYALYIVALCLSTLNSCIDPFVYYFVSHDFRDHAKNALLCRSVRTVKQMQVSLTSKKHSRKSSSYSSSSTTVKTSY
In short: as §1, with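 “range.” for “range. Ca2+ read 300 s (ex 495/em 520 nm); duplicates; normalized to calcimycin; EC50 from nonlinear regression.”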

[2] = target: Proteinase-activated receptor 2 (Homo sapiens) (UniProt P55085); test: Agonist activity at PAR2 in human MDA-MB-231 cells assessed as induction of chemotaxis at 100 nM incubated for 24 hrs by transwell migration assay; assay type: cell-based
In short: (§2)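 MDA-MB-231 cells lifted non-enzymatically into serum-free L-15 with 0.1% BSA and seeded at 2.5 × 10^5/insert on collagen-coated 5 μm transwell membranes, 3 h at 37 °C. Agonist at 100 nM placed in the bottom chamber for 24 h; SAM11 anti-PAR2 antibody (1 μg/mL) preincubated 30 min where used. Migrated cells stained with crystal violet and counted; chemotactic index = agonist/random migration.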

[3] = target: Proteinase-activated receptor 2 (Homo sapiens) (UniProt P55085); test: Agonist activity at PAR2 in human MDA-MB-231 cells assessed as induction of chemotaxis at 100 nM incubated for 24 hrs cells preincubated with PAR2 antibody SAM11 prior to test compound addition by transwell migration assay; assay type: cell-based; in short: as §2
[4] = target: Proteinase-activated receptor 2 (Homo sapiens) (UniProt P55085); test: Agonist activity at PAR2 in human PC3 cells assessed as induction of intracellular calcium release at 25 uM of first compound treatment followed by 100 uM of second compound treatment by Fluo-3 AM dye based fluorescence assay; assay type: functional, cell-based

Row | pEC50 [1] | Molecule | Activity (CHO) | also measured
1 | – | NC(=O)[C@@H](NC(=O)[C@H](CC1CCCCC1)NC(=O)c1ccno1)C1CCCCC1 | inactive | Stability (Plasma): Stable
2 | 6.52 | CC[C@H](C)[C@H](NC(=O)[C@H](CC(C)C)NC(=O)c1ccco1)C(=O)NCC(=O)N[C@@H](CCCN=C(N)N)C(=O)N[C@@H](CC(C)C)C(=O)N[C@@H](CCCN)C(N)=O (2Furoyl-LIGRL[Orn]-NH2) | – | –
3 | – | CC[C@H](C)[C@H](NC(=O)[C@H](CC(C)C)NC(=O)c1ccco1)C(=O)NCC(=O)N[C@@H](CCCNC(=N)N)C(=O)N[C@@H](CC(C)C)C(=O)N[C@@H](CCCN)C(N)=O (2Furoyl-LIGRL[Orn]-NH2) | inactive | Activity [2]: Active; Activity [3]: inactive; Activity [4]: inactive
4 | 6.70 | CC[C@H](C)[C@H](NC(=O)C(CC1CCCCC1)NC(=O)c1ccno1)C(=O)NCC(=O)N[C@@H](CCCNC(=N)N)C(=O)N[C@@H](CC(C)C)C(N)=O (stereo not given in full) ({Isoxazole(5-carbonyl)}-[ξCha]IGRL-NH2) | – | –
5 | 7.10 | CC(C)C[C@H](NC(=O)[C@H](CCCNC(=N)N)NC(=O)CNC(=O)C(NC(=O)C(CC1CCCCC1)NC(=O)c1ccno1)C1CCCCC1)C(N)=O (stereo not given in full) ({Isoxazole(5-carbonyl)}-[ξCha][ξChg]GRL-NH2) | – | –

Row | Molecule | pEC50 [1] | Activity (CHO) | also measured
6 | H-SLIGKV-NH2 | 5.52 | – | –
